The inhibition is the relative decrease from the control value, in per cent. In general, pIC50 refers to the IC50 on a negative log10 scale, so that one unit is a factor of ten.

The source of these data is ChEMBL document CHEMBL2401732, “Evaluation of adenine as scaffold for the development of novel P2X3 receptor antagonists” (Eur J Med Chem, 2013).

The target of experiment [1] is T1, P2X purinoceptor 3 (Rattus norvegicus) (UniProt P49654).
T1 sequence (whole entry): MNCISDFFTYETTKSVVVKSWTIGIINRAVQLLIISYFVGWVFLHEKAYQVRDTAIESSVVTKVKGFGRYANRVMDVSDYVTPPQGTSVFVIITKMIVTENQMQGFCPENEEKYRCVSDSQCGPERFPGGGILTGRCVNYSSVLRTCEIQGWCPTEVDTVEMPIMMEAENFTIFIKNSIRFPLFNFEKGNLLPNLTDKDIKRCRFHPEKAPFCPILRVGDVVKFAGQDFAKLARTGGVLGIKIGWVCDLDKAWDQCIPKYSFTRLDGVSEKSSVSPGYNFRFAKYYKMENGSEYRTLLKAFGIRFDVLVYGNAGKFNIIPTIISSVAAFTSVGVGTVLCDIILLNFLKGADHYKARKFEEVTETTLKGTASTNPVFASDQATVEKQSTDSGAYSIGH
The experiment is described as follows: Antagonist activity at rat recombinant P2X3 receptor expressed in HEK293T cells assessed as desensitization of alpha,beta-methyleneATP-induced current at 100 uM after 20 secs by patch clamp technique. In kind it is cell-based. The note with it: HEK-293T. The essentials:
(§1)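 HEK 293T cells transiently co-transfected by calcium phosphate with pEGFP and pcDNA3-P2X3 (rat or human, 1:1), used 24 or 48 h later. GFP-positive cells whole-cell clamped at -60 mV, room temperature, CsCl pipette solution, HEPES-buffered bath pH 7.4. Control response averaged over ≥3 pulses of 100 μM α,β-meATP (2 s, 5 min apart). Compound applied 20 s before agonist. Screening at 100 μM, then 100–0.3 μM. Peak % inhibition computed; Hill fits of dose–inhibition data, n = 6–14 cells.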
Background: In patch-clamp work, channel activity is measured electrically.

For experiment [2], the target named is T1, P2X purinoceptor 3 (Rattus norvegicus). Put plainly: Antagonist activity at rat recombinant P2X3 receptor expressed in HEK293T cells assessed as desensitization of alpha,beta-methyleneATP-induced current at 10 uM after 20 secs by patch clamp technique. Format: cell-based. The note with it: HEK-293T. The essentials: as §1
Experiment [3] shares this target. Put plainly: Antagonist activity at rat recombinant P2X3 receptor expressed in HEK293T cells assessed as desensitization of alpha,beta-methyleneATP-induced current at 0.3 uM after 20 secs by patch clamp technique. The note with it: HEK-293T. Format: cell-based. The essentials:
as §1

The target is the same in experiment [4]. The experiment is described as follows: Antagonist activity at rat recombinant P2X3 receptor expressed in HEK293T cells assessed as desensitization of alpha,beta-methyleneATP-induced current at 1 uM after 20 secs by patch clamp technique. In kind it is cell-based. Conditions: HEK-293T. An outline of the steps:
as §1

The target of a further experiment is T2, P2X purinoceptor 3 (Rattus norvegicus, UniProt P49654).
T2 sequence (P49654 whole entry): T1 sequence (whole entry)
The experiment is described as follows: Antagonist activity at rat recombinant P2X3 receptor expressed in HEK293T cells assessed as desensitization of alpha,beta-methyleneATP-induced current after 20 secs by patch clamp technique. In kind it is cell-based, HEK-293T. An outline of the steps: as §1

Experiment [5] concerns the target T1, P2X purinoceptor 3 (Rattus norvegicus). Put plainly: Antagonist activity at rat recombinant P2X3 receptor expressed in HEK293T cells assessed as desensitization of alpha,beta-methyleneATP-induced current at 100 uM after 6 mins of compound wash out by patch clamp technique. The note with it: HEK-293T. Format: cell-based. The essentials: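 Rat P2X3 in transfected HEK 293T cells, whole-cell clamp at -60 mV. After 20 s compound application and a 2 s pulse of 100 μM α,β-meATP, the cell was washed for 6 min. Recovery was assessed as the peak current to a repeat agonist pulse, compared with the control peak.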

Experiment [6] concerns the target T3, P2X purinoceptor 3 (Mus musculus) (UniProt Q3UR32).
T3 sequence (whole entry): T1 sequence (whole entry) with L144R, R202K, A377T
Put plainly: Antagonist activity at P2X3 receptor in C57Bl/6 wild type mouse trigeminal ganglion sensory neurons assessed as desensitization of alpha,beta-methyleneATP-induced current at 1 uM after 20 secs by patch clamp technique. Format: tissue-based. The essentials: (§2)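 Native P2X3 in trigeminal ganglion neurons from C57Bl/6 mice (P10–14), dissociated with trypsin/collagenase/DNAse at 37 °C for 12 min and cultured 24 h. Small/medium neurons whole-cell voltage clamped at -60 mV, room temperature. Pipette KCl-based with ATP–Mg/GTP–Li, pH 7.2. Compound superfused 20 s, then 2 s pulse of 100 μM α,β-meATP. % inhibition = 100×(1−I2/I1) from peak currents.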

Experiment [7] addresses T3, P2X purinoceptor 3 (Mus musculus). The experiment is described as follows: Antagonist activity at P2X3 receptor in C57Bl/6 wild type mouse trigeminal ganglion sensory neurons assessed as desensitization of alpha,beta-methyleneATP-induced current at 100 uM after 20 secs by patch clamp technique. In kind it is tissue-based. The essentials: as §2
The target of experiment [8] is T4, P2X purinoceptor 3 (Homo sapiens) (UniProt P56373).
T4 sequence (whole entry): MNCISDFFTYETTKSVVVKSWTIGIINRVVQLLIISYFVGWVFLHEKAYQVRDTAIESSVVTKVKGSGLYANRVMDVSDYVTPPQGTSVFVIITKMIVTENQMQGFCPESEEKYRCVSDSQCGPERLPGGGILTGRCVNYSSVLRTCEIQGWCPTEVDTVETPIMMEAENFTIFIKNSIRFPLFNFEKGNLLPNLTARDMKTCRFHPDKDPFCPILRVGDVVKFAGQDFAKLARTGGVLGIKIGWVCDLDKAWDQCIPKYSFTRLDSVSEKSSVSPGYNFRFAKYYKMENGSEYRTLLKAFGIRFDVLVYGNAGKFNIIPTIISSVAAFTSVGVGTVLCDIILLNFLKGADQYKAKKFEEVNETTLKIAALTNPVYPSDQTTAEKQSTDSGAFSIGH
The experiment is described as follows: Antagonist activity at human recombinant P2X3 receptor expressed in HEK293T cells assessed as desensitization of alpha,beta-methyleneATP-induced current at 100 uM after 20 secs by patch clamp technique. In kind it is cell-based. The note with it: HEK-293T, 1 uM, in the assay text read “at 1 uM” for “at 100 uM”. An outline of the steps: as §1

The target in experiment [9] is T1, P2X purinoceptor 3 (Rattus norvegicus). The experiment is described as follows: Antagonist activity at rat recombinant P2X3 receptor expressed in HEK293T cells assessed as desensitization of alpha,beta-methyleneATP-induced current at 100 uM after 20 secs by patch clamp technique relative to control. Details: scale not given: the % may be the effect or the level left. Conditions: HEK-293T. In kind it is cell-based. An outline of the steps: as §1

Substitutions are numbered along the chain they refer to. pIC50: −log10 of the molar value. Calls of active or inactive are those of the source. No cut-off for these calls is given here.

In the case of `COc1cc(C(C)C)c(Cn2cnc3c(OC)nc(N)nc32)cc1I`, the inhibition in [1] worked out at 50%.
On to `COc1cc(Cn2cnc3nc(N)nc(N)c32)c(C(C)C)cc1OC`, for which the inhibition in experiment [1] stood at 23%.
For the molecule `COc1cc(C(C)C)c(Cn2cnc3c(NC4CCCC4)nc(N)nc32)cc1I`, the inhibition in experiment [2] is 60%; in experiment [3], 45%; in experiment [4], 51%; in [1], 58%.
For the molecule `CNc1nc(N)nc2c1ncn2Cc1cc(OC)c(OC)cc1C(C)C`, in experiment [1], the inhibition stood at 71%.
Take `COc1cc(C(C)C)c(Cn2cnc3c(N)nc(N)nc32)cc1I`: the inhibition in experiment [2] turned out to be 78%; in [3], 23%; in experiment [4], 35%; in experiment [1], 93%. In addition, the pIC50 on P2X purinoceptor 3 was 5.65.
Consider `COc1cc(C(C)C)c(Cn2cnc3nc(N)nc(N)c32)cc1I`, for which the inhibition in experiment [2] stood at 43%.
For the molecule `COc1cc(Cn2cnc3c(N)nc(N)nc32)c(C(C)C)cc1OC`, the inhibition in [2] is 36%; in experiment [4] it was 8%; in experiment [1] it was 82%. Also, at P2X purinoceptor 3, the pIC50 is 4.73. Also, the outcome in experiment [5] was inactive.
On to `COc1cc(Cn2cnc3nc(N)nc(Cl)c32)c(C(C)C)cc1OC`, for which, in experiment [1], the inhibition came out at 19%.
Take `CNc1nc(N)nc2c1ncn2Cc1cc(I)c(OC)cc1C(C)C`: the inhibition in experiment [2] is 76%; in experiment [3], 22%; in experiment [4], 41%; in [1] it was 98%; in experiment [6], 37%; in experiment [8], 29%. For the same molecule, the inhibition entry in experiment [7] was “Active”. Further, the pIC50 at P2X purinoceptor 3 is 5.76. Further, the outcome in experiment [5] was inactive.
In the case of `COc1cc(Cn2cnc3c(Cl)nc(N)nc32)c(C(C)C)cc1OC`, in experiment [9], the Activity was 6%. For the same molecule, in experiment [1], the inhibition is 27%.
